From ChEMBL document CHEMBL4732082, “Development of novel benzimidazole-derived neddylation inhibitors for suppressing tumor growth invitro and invivo” (Eur J Med Chem, 2021)
Active and inactive are the calls of the source. The rule behind the calls is not given here.

Key:
[1] = test system: A549; assay: Induction of cellular senescence in human A549 cells at 10 uM by SA-beta-gal-staining based assay; assay type: functional, cell-based
[2] = test system: A549; assay: Induction of apoptosis in human A549 cells assessed as early apoptotic cells at 20 uM after 48 hrs by Annexin V-FITC/PI double staining based flow cytometric analysis (reference value: 2.04%); assay type: functional
[3] = target: T1, NEDD8-activating enzyme E1 regulatory subunit (Homo sapiens) (UniProt Q13564); assay: Inhibition of NAE-mediated UBE2M neddylation in human A549 cells at 12.5 to 25 uM measured after 6 to 12 hrs by Western blot analysis; assay type: cell-based; details: dose 12.5-25 µM, time 6-12 hrs
T1 sequence (whole entry): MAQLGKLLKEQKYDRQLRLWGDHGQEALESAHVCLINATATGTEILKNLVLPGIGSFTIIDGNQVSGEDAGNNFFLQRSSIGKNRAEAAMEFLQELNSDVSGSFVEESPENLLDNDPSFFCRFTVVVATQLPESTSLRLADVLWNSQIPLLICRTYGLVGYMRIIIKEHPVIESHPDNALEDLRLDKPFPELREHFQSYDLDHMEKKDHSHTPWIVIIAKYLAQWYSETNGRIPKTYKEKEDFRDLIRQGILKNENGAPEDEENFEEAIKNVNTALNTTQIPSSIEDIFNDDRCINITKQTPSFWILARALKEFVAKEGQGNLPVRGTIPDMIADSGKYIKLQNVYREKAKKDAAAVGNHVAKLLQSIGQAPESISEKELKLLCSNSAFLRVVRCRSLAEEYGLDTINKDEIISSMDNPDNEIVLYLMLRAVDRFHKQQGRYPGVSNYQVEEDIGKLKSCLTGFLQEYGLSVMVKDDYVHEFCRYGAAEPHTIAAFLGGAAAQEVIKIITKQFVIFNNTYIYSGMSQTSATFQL
Procedure, shortened: (§1)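 A549 cells were treated 6 or 12 h with graded concentrations (4.5–75 μM) against a 0.1% DMSO control. Cells were washed in cold PBS, lysed in RIPA on ice and cleared by centrifugation, and protein was normalized. Cullin-Nedd8 was resolved on non-reducing SDS-PAGE and Wee1/p27 under reducing conditions, then detected by Western blot.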

[4] = test system: A549; assay: Induction of apoptosis in human A549 cells assessed as increase in ratio of early and late apoptotic cells at 10 to 40 uM after 48 hrs by Annexin V-FITC/PI double staining based flow cytometric analysis (reference value: 2.6%); assay type: functional; details: dose 10-40 µM
[5] = test system: A549; assay: Antitumor activity against human A549 cells xenografted in nude mouse assessed as decrease in tumor volume at 30 mg/kg, ip qd for 5 days on and 2 days off dosing and measured after 24 days post-treatment; assay type: functional, organism-based; details: time 24.0 day
Procedure, shortened: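 Female nude mice were inoculated subcutaneously with 2×10^6 A549 cells in 0.1 mL PBS. At tumor volume 70–100 mm³, mice were randomized into 5 groups of 6. Dosing was ip or oral gavage, once daily on a 5-days-on/2-days-off schedule, with 10% 2-hydroxypropyl-β-cyclodextrin/water as vehicle control. Body weight and tumor volume were measured every two days; tumors were weighed at sacrifice. Significance by two-tailed Student's t-test.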

[6] = target: T1, NEDD8-activating enzyme E1 regulatory subunit (Homo sapiens); assay: Inhibition of NAE-mediated neddylation in human A549 cells assessed as suppression of cullin1-Nedd8 adduct formation at 12.5 to 25 uM measured after 6 to 12 hrs by Western blot analysis; assay type: cell-based; details: dose 12.5-25 µM, time 6-12 hrs; procedure, shortened: as §1
[7] = test system: A549; assay: Induction of apoptosis in human A549 cells assessed as late apoptotic cells at 10 uM after 48 hrs by Annexin V-FITC/PI double staining based flow cytometric analysis (reference value: 4.62%); assay type: functional
[8] = test system: A549; assay: Induction of apoptosis in human A549 cells assessed as early apoptotic cells at 10 uM after 48 hrs by Annexin V-FITC/PI double staining based flow cytometric analysis (reference value: 2.04%); assay type: functional
[9] = test system: BEAS-2B; assay: Cytotoxicity against human BEAS-2B cells incubated for 48 hrs by CCK-8 assay; assay type: cell-based
Procedure, shortened: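 Cells from ATCC, passaged six times, grown in DMEM with 10% FBS and penicillin/streptomycin at 37 °C under 5% CO2. Seeded at 2500 cells/well, cultured overnight, treated 48 h, viability read by CCK-8. Run in triplicate; values are the mean of three experiments.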

[10] = test system: A549; assay: Induction of apoptosis in human A549 cells assessed as late apoptotic cells at 40 uM after 48 hrs by Annexin V-FITC/PI double staining based flow cytometric analysis (reference value: 4.62%); assay type: functional
[11] = test system: A549; assay: Induction of apoptosis in human A549 cells assessed as increase in PARP cleavage at 12.5 uM by Western blot analysis; assay type: functional, cell-based
[12] = test system: A549; assay: Induction of apoptosis in human A549 cells assessed as necrotic cells at 20 uM after 48 hrs by Annexin V-FITC/PI double staining based flow cytometric analysis (reference value: 1.57%); assay type: functional
[13] = test system: A549; assay: Induction of Wee1 accumulation in human A549 cells at 50 uM incubated for 6 to 12 hrs by Western blot analysis; assay type: functional, cell-based; details: time 6-12 hrs; procedure, shortened: as §1
[14] = test system: A549; assay: Induction of apoptosis in human A549 cells assessed as live cells at 20 uM after 48 hrs by Annexin V-FITC/PI double staining based flow cytometric analysis (reference value: 91.8%); assay type: functional

CCOc1nc2cccc(C(=O)NCCc3ccc(Cl)cc3Cl)c2n1Cc1ccc(-c2ccccc2-c2nnn[nH]2)cc1
Activity [1]: Active
Activity [2]: 18.6%
inhibition [3]: Active
Activity [4]: 35.81%
Activity [5]: Active
inhibition [6]: Active
Activity [7]: 4.62%
Activity [8]: 2.04%
IC50 [9]: 79.4 µM
Activity [10]: 3.71%
Activity [11]: Active
Activity [12]: 1.91%
Activity [13]: Active
Activity [14]: 72.6%
